Measured values published in ChEMBL document CHEMBL2424622, “Development of amino-pyrimidine inhibitors of c-Jun N-terminal kinase (JNK): kinase profiling guided optimization of a 1,2,3-benzotriazole lead” (Bioorg Med Chem Lett, 2013).

Experiments:
[1] = molecular target: T1, cGMP-dependent protein kinase 1 (Homo sapiens) (UniProt Q13976); experiment: Competitive binding affinity to PRKG1 (unknown origin) at 10 uM in presence of ATP relative to control
T1 sequence (whole entry): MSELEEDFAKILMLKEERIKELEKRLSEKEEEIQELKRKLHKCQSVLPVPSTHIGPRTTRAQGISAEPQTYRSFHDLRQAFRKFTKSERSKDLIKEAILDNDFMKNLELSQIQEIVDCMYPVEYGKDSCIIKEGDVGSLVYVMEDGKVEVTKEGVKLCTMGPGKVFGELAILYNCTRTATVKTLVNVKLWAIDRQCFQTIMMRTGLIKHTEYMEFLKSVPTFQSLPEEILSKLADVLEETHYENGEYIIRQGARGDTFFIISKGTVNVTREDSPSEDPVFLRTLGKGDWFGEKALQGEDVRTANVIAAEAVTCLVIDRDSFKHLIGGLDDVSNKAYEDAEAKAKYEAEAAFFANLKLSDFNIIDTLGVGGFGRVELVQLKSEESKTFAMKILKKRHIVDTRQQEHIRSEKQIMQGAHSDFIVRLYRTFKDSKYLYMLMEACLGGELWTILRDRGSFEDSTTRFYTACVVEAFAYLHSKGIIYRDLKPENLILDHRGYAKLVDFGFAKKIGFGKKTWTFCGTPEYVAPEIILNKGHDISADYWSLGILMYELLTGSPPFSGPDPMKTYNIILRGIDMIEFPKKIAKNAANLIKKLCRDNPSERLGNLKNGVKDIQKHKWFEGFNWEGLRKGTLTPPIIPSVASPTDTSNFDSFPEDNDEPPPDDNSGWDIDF

[2] = molecular target: T2, Serine/threonine-protein kinase tousled-like 1 (Homo sapiens) (UniProt Q9UKI8); experiment: Competitive binding affinity to TLK1 (unknown origin) at 10 uM in presence of ATP relative to control
T2 sequence (whole entry): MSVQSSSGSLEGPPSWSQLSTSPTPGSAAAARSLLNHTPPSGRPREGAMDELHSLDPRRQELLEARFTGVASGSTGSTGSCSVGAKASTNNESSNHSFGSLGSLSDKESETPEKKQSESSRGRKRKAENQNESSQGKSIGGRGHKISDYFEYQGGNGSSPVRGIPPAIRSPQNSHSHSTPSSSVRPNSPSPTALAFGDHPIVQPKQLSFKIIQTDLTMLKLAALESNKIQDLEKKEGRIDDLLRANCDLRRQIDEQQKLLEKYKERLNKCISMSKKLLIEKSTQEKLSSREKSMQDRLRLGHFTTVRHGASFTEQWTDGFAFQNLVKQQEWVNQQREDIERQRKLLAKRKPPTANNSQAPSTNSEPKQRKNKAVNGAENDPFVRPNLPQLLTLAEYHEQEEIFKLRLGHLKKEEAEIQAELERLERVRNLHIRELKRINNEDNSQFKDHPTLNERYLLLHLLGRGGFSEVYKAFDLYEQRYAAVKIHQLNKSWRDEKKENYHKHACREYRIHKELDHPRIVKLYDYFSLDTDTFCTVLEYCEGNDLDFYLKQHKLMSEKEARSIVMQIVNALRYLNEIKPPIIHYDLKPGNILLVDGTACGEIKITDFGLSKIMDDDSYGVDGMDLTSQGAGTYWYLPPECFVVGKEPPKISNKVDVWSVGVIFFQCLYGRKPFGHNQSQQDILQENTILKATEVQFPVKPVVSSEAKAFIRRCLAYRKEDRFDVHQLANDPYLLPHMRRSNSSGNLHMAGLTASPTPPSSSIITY

[3] = molecular target: Insulin receptor-related protein (Homo sapiens) (UniProt P14616); experiment: Competitive binding affinity to INSRR (unknown origin) at 10 uM in presence of ATP relative to control
[4] = molecular target: Aurora kinase B (Homo sapiens) (UniProt Q96GD4); experiment: Competitive binding affinity to AURKB (unknown origin) at 10 uM in presence of ATP relative to control
Outline: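 In vitro ATP-site competition binding assay across a diverse panel of 128 kinases, with each compound tested at a single concentration. Kinase binding is expressed relative to control.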

[5] = molecular target: Serine/threonine-protein kinase 32B (Homo sapiens) (UniProt Q9NY57); experiment: Competitive binding affinity to YANK2 (unknown origin) at 10 uM in presence of ATP relative to control
[6] = molecular target: Serine/threonine-protein kinase SIK2 (Homo sapiens) (UniProt Q9H0K1); experiment: Competitive binding affinity to SNF1LK2 (unknown origin) at 10 uM in presence of ATP relative to control
[7] = molecular target: T3, Muscle, skeletal receptor tyrosine-protein kinase (Homo sapiens) (UniProt O15146); experiment: Competitive binding affinity to MUSK (unknown origin) at 10 uM in presence of ATP relative to control
T3 sequence (whole entry): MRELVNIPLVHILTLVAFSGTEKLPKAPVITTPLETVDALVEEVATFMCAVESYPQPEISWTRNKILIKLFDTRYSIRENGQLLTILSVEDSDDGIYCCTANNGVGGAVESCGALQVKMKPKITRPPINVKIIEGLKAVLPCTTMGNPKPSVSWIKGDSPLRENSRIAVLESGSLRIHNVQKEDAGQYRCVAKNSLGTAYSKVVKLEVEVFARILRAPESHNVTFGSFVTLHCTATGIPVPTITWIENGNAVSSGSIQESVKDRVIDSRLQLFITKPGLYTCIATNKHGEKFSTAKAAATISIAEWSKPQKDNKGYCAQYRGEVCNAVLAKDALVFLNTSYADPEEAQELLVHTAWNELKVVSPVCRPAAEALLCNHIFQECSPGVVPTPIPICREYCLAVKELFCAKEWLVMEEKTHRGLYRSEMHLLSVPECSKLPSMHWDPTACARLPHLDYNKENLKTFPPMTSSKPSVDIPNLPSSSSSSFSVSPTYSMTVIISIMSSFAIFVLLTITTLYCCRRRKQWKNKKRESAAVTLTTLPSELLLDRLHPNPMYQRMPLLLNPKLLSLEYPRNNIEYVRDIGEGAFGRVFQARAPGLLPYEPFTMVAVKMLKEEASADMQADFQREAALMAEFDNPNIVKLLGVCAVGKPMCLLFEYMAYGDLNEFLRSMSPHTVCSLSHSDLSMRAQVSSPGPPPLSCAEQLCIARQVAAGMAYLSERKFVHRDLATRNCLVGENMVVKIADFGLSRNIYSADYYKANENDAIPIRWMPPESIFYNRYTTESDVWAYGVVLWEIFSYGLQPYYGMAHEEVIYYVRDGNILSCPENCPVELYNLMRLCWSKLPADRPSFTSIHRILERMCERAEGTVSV
Outline: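 In vitro ATP-site competition binding assay across a diverse panel of 128 kinases, with compound tested at a single concentration. Kinase selectivity scores (S15) were calculated from the panel profiles.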

[8] = molecular target: ALK tyrosine kinase receptor (Homo sapiens) (UniProt Q9UM73); experiment: Competitive binding affinity to ALK (unknown origin) at 10 uM in presence of ATP relative to control
[9] = molecular target: Mitogen-activated protein kinase kinase kinase 20 (Homo sapiens) (UniProt Q9NYL2); experiment: Competitive binding affinity to ZAK (unknown origin) at 10 uM in presence of ATP relative to control

Chain of ALK tyrosine kinase receptor (Homo sapiens) (Q9UM73 19-1620 limits assumed): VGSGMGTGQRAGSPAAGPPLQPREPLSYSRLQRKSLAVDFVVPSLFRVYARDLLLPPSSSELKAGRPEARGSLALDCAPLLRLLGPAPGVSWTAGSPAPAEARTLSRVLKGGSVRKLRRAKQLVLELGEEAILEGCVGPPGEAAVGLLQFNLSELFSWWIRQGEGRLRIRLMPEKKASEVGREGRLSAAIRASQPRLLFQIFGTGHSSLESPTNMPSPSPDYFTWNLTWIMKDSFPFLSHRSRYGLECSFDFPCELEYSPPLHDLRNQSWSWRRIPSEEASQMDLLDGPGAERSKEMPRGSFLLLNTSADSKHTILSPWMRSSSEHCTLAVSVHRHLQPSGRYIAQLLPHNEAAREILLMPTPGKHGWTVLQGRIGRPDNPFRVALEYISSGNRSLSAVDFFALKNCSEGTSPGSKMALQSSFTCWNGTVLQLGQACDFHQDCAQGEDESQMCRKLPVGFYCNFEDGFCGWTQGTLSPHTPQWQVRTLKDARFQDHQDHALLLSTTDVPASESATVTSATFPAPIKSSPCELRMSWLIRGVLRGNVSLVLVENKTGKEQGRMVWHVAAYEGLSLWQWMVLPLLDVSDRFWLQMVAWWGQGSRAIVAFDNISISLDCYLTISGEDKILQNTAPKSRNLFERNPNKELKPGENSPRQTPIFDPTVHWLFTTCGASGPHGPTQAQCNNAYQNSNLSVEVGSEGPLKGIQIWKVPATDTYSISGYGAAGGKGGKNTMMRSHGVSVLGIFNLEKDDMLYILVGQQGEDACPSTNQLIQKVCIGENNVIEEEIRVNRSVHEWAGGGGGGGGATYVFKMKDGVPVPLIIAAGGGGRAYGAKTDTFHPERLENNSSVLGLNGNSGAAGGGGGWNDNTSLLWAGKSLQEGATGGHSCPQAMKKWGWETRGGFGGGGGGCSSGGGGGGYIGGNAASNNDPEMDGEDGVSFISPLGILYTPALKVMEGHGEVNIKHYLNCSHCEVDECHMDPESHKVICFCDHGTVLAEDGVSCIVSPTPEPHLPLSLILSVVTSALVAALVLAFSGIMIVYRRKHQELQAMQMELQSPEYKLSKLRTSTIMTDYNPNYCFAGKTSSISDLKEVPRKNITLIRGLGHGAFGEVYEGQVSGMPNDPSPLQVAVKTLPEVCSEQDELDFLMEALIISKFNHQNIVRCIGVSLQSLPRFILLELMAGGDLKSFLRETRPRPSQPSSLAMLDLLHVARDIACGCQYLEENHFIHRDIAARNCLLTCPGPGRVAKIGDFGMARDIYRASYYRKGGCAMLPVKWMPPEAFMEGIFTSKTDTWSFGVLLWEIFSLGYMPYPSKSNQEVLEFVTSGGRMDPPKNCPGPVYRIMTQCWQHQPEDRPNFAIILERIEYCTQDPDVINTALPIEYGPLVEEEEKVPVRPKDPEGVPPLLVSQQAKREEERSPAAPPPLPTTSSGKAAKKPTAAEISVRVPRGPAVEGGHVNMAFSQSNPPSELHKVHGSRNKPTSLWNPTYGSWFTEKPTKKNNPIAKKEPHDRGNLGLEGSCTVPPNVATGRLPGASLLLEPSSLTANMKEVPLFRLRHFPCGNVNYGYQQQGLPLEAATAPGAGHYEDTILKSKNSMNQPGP
Chain of Serine/threonine-protein kinase SIK2 (Homo sapiens) (Q9H0K1 whole entry, looked up): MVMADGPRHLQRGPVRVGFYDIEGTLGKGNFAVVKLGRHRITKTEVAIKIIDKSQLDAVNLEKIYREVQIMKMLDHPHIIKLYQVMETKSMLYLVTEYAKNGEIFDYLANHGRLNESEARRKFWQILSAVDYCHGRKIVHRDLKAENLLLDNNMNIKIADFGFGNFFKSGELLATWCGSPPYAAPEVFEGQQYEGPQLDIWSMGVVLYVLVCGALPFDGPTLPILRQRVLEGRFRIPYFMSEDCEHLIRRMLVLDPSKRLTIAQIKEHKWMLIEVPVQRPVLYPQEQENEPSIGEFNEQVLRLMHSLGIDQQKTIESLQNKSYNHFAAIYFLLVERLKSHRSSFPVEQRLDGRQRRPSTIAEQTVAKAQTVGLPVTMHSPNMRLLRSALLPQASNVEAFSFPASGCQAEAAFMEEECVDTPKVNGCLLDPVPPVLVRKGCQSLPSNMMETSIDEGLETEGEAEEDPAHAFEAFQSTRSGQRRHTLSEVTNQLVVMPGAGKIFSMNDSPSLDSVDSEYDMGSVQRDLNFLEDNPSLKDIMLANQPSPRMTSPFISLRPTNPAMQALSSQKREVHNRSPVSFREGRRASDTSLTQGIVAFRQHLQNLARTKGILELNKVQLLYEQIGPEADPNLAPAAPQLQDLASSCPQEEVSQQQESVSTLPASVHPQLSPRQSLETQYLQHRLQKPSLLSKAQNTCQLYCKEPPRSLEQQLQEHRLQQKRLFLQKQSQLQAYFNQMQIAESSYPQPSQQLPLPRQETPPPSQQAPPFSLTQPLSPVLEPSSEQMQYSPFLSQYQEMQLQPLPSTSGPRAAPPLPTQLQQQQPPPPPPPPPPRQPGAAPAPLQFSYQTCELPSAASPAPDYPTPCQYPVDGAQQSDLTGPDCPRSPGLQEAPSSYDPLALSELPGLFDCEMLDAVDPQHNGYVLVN
Chain of Serine/threonine-protein kinase 32B (Homo sapiens) (Q9NY57 whole entry): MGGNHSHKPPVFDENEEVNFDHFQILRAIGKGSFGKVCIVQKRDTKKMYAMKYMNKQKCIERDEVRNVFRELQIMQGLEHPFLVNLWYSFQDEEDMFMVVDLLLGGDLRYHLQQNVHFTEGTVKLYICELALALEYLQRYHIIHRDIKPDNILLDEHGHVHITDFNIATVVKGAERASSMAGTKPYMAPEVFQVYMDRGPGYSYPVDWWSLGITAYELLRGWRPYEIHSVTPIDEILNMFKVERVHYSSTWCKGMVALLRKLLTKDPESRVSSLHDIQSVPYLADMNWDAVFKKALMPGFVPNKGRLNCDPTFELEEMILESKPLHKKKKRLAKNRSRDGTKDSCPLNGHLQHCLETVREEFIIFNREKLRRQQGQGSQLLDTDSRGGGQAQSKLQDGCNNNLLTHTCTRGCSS
Chain of Insulin receptor-related protein (Homo sapiens) (P14616 27-742 limits assumed): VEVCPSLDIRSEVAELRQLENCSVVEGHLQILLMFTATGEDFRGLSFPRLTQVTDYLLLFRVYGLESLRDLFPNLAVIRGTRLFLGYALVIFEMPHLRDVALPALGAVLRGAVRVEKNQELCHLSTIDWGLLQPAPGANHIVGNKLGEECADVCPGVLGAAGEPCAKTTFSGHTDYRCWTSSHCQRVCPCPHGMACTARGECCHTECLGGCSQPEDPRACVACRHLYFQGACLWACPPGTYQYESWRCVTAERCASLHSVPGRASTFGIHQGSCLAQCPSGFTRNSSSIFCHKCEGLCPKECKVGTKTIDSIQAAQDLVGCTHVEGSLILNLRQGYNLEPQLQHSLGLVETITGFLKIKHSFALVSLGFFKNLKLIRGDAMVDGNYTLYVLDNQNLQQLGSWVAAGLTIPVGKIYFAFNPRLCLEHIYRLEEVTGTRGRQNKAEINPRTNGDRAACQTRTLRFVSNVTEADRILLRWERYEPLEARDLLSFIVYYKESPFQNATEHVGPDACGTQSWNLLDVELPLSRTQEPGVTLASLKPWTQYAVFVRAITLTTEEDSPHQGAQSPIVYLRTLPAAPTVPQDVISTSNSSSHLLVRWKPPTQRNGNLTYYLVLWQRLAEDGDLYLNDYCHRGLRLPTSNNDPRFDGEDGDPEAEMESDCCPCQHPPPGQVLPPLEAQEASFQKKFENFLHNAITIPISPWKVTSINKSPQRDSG
Chain of Insulin receptor-related protein (Homo sapiens) (P14616 747-1297 limits assumed): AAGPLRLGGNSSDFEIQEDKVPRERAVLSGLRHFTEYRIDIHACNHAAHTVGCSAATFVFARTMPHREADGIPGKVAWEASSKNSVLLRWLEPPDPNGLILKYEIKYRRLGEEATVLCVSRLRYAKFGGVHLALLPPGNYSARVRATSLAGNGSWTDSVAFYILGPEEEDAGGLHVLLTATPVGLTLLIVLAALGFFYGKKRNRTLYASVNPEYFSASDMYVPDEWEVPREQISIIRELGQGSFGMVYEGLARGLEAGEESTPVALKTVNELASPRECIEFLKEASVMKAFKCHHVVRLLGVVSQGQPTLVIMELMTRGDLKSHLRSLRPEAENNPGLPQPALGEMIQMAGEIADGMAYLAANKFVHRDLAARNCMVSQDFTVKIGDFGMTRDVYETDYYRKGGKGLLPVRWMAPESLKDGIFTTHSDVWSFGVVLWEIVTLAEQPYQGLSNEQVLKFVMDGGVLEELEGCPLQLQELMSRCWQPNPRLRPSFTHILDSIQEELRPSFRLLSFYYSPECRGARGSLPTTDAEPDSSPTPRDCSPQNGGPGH
Chain of Aurora kinase B (Homo sapiens) (Q96GD4 whole entry): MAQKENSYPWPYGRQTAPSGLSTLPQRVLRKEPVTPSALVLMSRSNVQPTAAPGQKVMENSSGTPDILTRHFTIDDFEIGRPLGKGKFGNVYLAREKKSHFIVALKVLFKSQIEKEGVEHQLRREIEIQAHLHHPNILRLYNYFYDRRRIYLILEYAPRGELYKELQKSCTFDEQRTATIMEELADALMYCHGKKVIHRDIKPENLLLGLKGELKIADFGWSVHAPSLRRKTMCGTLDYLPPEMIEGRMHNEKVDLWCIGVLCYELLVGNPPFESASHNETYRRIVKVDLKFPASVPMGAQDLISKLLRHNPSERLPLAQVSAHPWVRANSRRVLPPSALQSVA

Row | inhibition [1] [%] | inhibition [2] [%] | inhibition [3] [%] | inhibition [4] [%] | inhibition [5] [%] | inhibition [6] [%] | inhibition [7] [%] | inhibition [8] [%] | inhibition [9] [%] | SMILES
1 | < 50 | < 50 | < 50 | < 50 | < 50 | < 50 | < 50 | 78 | < 50 | O[C@H]1CC[C@H](Nc2nccc(-n3ncc4ccccc43)n2)CC1
2 | < 50 | < 50 | < 50 | < 50 | < 50 | < 50 | < 50 | < 50 | < 50 | O[C@H]1CC[C@H](Nc2nccc(-n3ccc4ccccc43)n2)CC1
3 | < 50 | 90 | 98 | 91 | < 50 | – | < 50 | 100 | – | O[C@H]1CC[C@H](Nc2nccc(-c3n[nH]c4ccccc34)n2)CC1
4 | < 50 | < 50 | < 50 | 68 | < 50 | 73 | < 50 | 66 | 76 | O[C@H]1CC[C@H](Nc2nccc(-n3nnc4ccccc43)n2)CC1
